Data taken from ChEMBL document CHEMBL1629485, “Lead identification of conformationally restricted β-lactam type combretastatin analogues: synthesis, antiproliferative activity and tubulin targeting effects” (Eur J Med Chem, 2010).

Experiments:
MDA-MB-231 [1] = assay: Antiproliferative activity against estrogen receptor deficient human MDA-MB-231 cells after 72 hrs by MTT assay; assay type: functional, cell-based; conditions: MDA-MB-231, 72 h
How it was run: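 MCF-7 grown in Eagle's MEM with 10% FBS, 2 mM L-glutamine, penicillin/streptomycin and 1% non-essential amino acids; MDA-MB-231 grown in DMEM with 10% FBS, 2 mM L-glutamine and penicillin/streptomycin. Seeded at 2.5 × 10⁴ cells/mL, 24 h at 37 °C. Ethanol-stock compound, 1 nM–100 μM, 72 h, ethanol 1% v/v vehicle. MTT at 1 mg/mL final, 2 h dark, 37 °C, DMSO solubilised. Viability vs untreated control. IC50 is mean of three experiments in triplicate.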

MDA-MB-231 [2] = assay: Cytotoxicity against estrogen receptor deficient human MDA-MB-231 cells assessed as LDH release at 10 uM; assay type: functional
How it was run: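 After compound treatment, LDH was measured with a commercial LDH kit. Result is % cell lysis at 10 μM compound.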

MDA-MB-231 [3] = assay: Cell cycle arrest in estrogen receptor deficient human MDA-MB-231 cells assessed as accumulation at sub-G1 phase at 10 nM after 24 hrs using propidium iodide staining by flow cytometry relative to control; assay type: functional
How it was run: (§1)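 MDA-MB-231 cells in DMEM with 10% FBS and 2 mM L-glutamine, seeded at 18 × 10⁴ cells/mL. Exposed to test agent at the stated final concentration, or to 1% (v/v) ethanol vehicle, for 24, 48 or 72 h. Harvested by scraping and centrifugation, then RNase A treatment and propidium iodide DNA staining for at least 30 min at 37 °C. 10,000 cells per sample read at 488 nm by flow cytometry; mean ± SD of three experiments.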

MDA-MB-231 [4] = assay: Cell cycle arrest in estrogen receptor deficient human MDA-MB-231 cells assessed as accumulation at sub-G1 phase at 1 uM after 24 hrs using propidium iodide staining by flow cytometry relative to control; assay type: functional; how it was run: as §1
MDA-MB-231 [5] = assay: Cell cycle arrest in estrogen receptor deficient human MDA-MB-231 cells assessed as accumulation at sub-G1 phase at 10 uM after 24 hrs using propidium iodide staining by flow cytometry relative to control; assay type: functional; how it was run: as §1
MDA-MB-231 [6] = assay: Cell cycle arrest in estrogen receptor deficient human MDA-MB-231 cells assessed as accumulation at sub-G1 phase at 10 nM after 48 hrs using propidium iodide staining by flow cytometry relative to control; assay type: functional; how it was run: as §1
MDA-MB-231 [7] = assay: Cell cycle arrest in estrogen receptor deficient human MDA-MB-231 cells assessed as accumulation at sub-G1 phase at 10 nM after 72 hrs using propidium iodide staining by flow cytometry relative to control; assay type: functional; how it was run: as §1
MDA-MB-231 [8] = assay: Cell cycle arrest in estrogen receptor deficient human MDA-MB-231 cells assessed as accumulation at sub-G1 phase at 100 nM after 72 hrs using propidium iodide staining by flow cytometry relative to control; assay type: functional; how it was run: as §1
MDA-MB-231 [9] = assay: Cell cycle arrest in estrogen receptor deficient human MDA-MB-231 cells assessed as accumulation at G1 phase at 100 nM after 24 hrs using propidium iodide staining by flow cytometry relative to control; assay type: functional; how it was run: as §1
MDA-MB-231 [10] = assay: Cell cycle arrest in estrogen receptor deficient human MDA-MB-231 cells assessed as accumulation at G1 phase at 100 nM after 48 hrs using propidium iodide staining by flow cytometry relative to control; assay type: functional; how it was run: as §1
MDA-MB-231 [11] = assay: Cell cycle arrest in estrogen receptor deficient human MDA-MB-231 cells assessed as accumulation at G1 phase at 100 nM after 72 hrs using propidium iodide staining by flow cytometry relative to control; assay type: functional; how it was run: as §1
MDA-MB-231 [12] = assay: Cell cycle arrest in estrogen receptor deficient human MDA-MB-231 cells assessed as accumulation at S phase at 1 uM after 24 hrs using propidium iodide staining by flow cytometry relative to control; assay type: functional; how it was run: as §1
MDA-MB-231 [13] = assay: Cell cycle arrest in estrogen receptor deficient human MDA-MB-231 cells assessed as accumulation at S phase at 10 nM after 48 hrs using propidium iodide staining by flow cytometry relative to control; assay type: functional; how it was run: as §1
MDA-MB-231 [14] = assay: Cell cycle arrest in estrogen receptor deficient human MDA-MB-231 cells assessed as accumulation at S phase at 10 uM after 48 hrs using propidium iodide staining by flow cytometry relative to control; assay type: functional; how it was run: as §1
MDA-MB-231 [15] = assay: Cell cycle arrest in estrogen receptor deficient human MDA-MB-231 cells assessed as accumulation at S phase at 100 nM after 72 hrs using propidium iodide staining by flow cytometry relative to control; assay type: functional; how it was run: as §1
MDA-MB-231 [16] = assay: Cell cycle arrest in estrogen receptor deficient human MDA-MB-231 cells assessed as accumulation at S phase at 10 uM after 72 hrs using propidium iodide staining by flow cytometry relative to control; assay type: functional; how it was run: as §1
MDA-MB-231 [17] = assay: Cell cycle arrest in estrogen receptor deficient human MDA-MB-231 cells assessed as accumulation at G2/M phase at 10 nM after 24 hrs using propidium iodide staining by flow cytometry relative to control; assay type: functional; how it was run: as §1
MDA-MB-231 [18] = assay: Cell cycle arrest in estrogen receptor deficient human MDA-MB-231 cells assessed as accumulation at G2/M phase at 10 uM after 48 hrs using propidium iodide staining by flow cytometry relative to control; assay type: functional; how it was run: as §1
MDA-MB-231 [19] = assay: Cell cycle arrest in estrogen receptor deficient human MDA-MB-231 cells assessed as accumulation at G2/M phase at 100 nM after 72 hrs using propidium iodide staining by flow cytometry relative to control; assay type: functional; how it was run: as §1
MDA-MB-231 [20] = assay: Cell cycle arrest in estrogen receptor deficient human MDA-MB-231 cells assessed as accumulation at G2/M phase at 1 uM after 72 hrs using propidium iodide staining by flow cytometry relative to control; assay type: functional; how it was run: as §1
MDA-MB-231 [21] = assay: Cell cycle arrest in estrogen receptor deficient human MDA-MB-231 cells assessed as accumulation at G2/M phase at 10 uM after 72 hrs using propidium iodide staining by flow cytometry relative to control; assay type: functional; how it was run: as §1
MDA-MB-231 [22] = assay: Cell cycle arrest in estrogen receptor deficient human MDA-MB-231 cells assessed as appearance of polyploidy at 100 nM after 24 hrs using propidium iodide staining by flow cytometry relative to control; assay type: functional
How it was run: (§2)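 MDA-MB-231 cells seeded at 18 × 10⁴ cells/mL and exposed to 1% (v/v) ethanol vehicle or compound at final concentrations (10 nM, 100 nM, 10 µM at all times; 1 µM also at 24 and 72 h). Cells harvested after 24, 48 or 72 h and treated with RNase A and propidium iodide for at least 30 min at 37 °C. 10,000 cells read at 488 nm by flow cytometry. Percent cells per phase reported, including polyploid; mean ± SD of three experiments.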

MDA-MB-231 [23] = assay: Cell cycle arrest in estrogen receptor deficient human MDA-MB-231 cells assessed as appearance of polyploidy at 10 uM after 24 hrs using propidium iodide staining by flow cytometry relative to control; assay type: functional; how it was run: as §1
MDA-MB-231 [24] = assay: Cell cycle arrest in estrogen receptor deficient human MDA-MB-231 cells assessed as appearance of polyploidy at 10 uM after 48 hrs using propidium iodide staining by flow cytometry relative to control; assay type: functional; how it was run: as §2
MDA-MB-231 [25] = assay: Cell cycle arrest in estrogen receptor deficient human MDA-MB-231 cells assessed as appearance of polyploidy at 10 nM after 72 hrs using propidium iodide staining by flow cytometry relative to control; assay type: functional; how it was run: as §1
MDA-MB-231 [26] = assay: Cell cycle arrest in estrogen receptor deficient human MDA-MB-231 cells assessed as appearance of polyploidy at 100 nM after 72 hrs using propidium iodide staining by flow cytometry relative to control; assay type: functional; how it was run: as §2
MDA-MB-231 [27] = assay: Cell cycle arrest in estrogen receptor deficient human MDA-MB-231 cells assessed as appearance of polyploidy at 10 uM after 72 hrs using propidium iodide staining by flow cytometry relative to control; assay type: functional; how it was run: as §2

For `COc1ccc(C2CC(=O)N2c2cc(OC)c(OC)c(OC)c2)cc1O` (configuration not stated), the IC50 (MDA-MB-231 [1]) was 54 nM, the Activity (MDA-MB-231 [2]) was 16% and the Activity (MDA-MB-231 [3]) was 3.72%. The Activity (MDA-MB-231 [4]) was 7.08%, the Activity (MDA-MB-231 [5]) was 3.18% and the Activity (MDA-MB-231 [6]) was 11.57%. The Activity (MDA-MB-231 [7]) was 15.25%, the Activity (MDA-MB-231 [8]) was 63.1% and the Activity (MDA-MB-231 [9]) was 18.95%. The Activity (MDA-MB-231 [10]) was 10.76%, the Activity (MDA-MB-231 [11]) was 13.9% and the Activity (MDA-MB-231 [12]) was 6.01%. The Activity (MDA-MB-231 [13]) was 13.36%, the Activity (MDA-MB-231 [14]) was 4.47% and the Activity (MDA-MB-231 [15]) was 5.34%. The Activity (MDA-MB-231 [16]) was 9.66%, the Activity (MDA-MB-231 [17]) was 25.61% and the Activity (MDA-MB-231 [18]) was 27.25%. For the same molecule, the Activity (MDA-MB-231 [19]) was 12.62%, the Activity (MDA-MB-231 [20]) was 21.24% and the Activity (MDA-MB-231 [21]) was 21.81%. It also gave an Activity (MDA-MB-231 [22]) of 4.87%, an Activity (MDA-MB-231 [23]) of 3.85% and an Activity (MDA-MB-231 [24]) of 2.28%. The Activity (MDA-MB-231 [25]) was 3.55%, the Activity (MDA-MB-231 [26]) was 2.99% and the Activity (MDA-MB-231 [27]) was 3.38%.
